From paper PMC5949723 (Journal of Medicinal Chemistry, 2018)
pIC50, pKi: −log10 of the molar value. Blank lines part the entries; values can stand above or below the compound they belong to.

What was measured:
full length TbrPDEB1 [1] = target: T1, full length TbrPDEB1 (Trypanosoma brucei, UniProt Q8WQX9); experiment: Phosphodiesterase activity assay; type: biochemical; conditions: for Selectivity, hPDE4B1 (Ki)/TbrPDEB1 (Ki): ratio of Ki values
T1 sequence (Q8WQX9 1-930): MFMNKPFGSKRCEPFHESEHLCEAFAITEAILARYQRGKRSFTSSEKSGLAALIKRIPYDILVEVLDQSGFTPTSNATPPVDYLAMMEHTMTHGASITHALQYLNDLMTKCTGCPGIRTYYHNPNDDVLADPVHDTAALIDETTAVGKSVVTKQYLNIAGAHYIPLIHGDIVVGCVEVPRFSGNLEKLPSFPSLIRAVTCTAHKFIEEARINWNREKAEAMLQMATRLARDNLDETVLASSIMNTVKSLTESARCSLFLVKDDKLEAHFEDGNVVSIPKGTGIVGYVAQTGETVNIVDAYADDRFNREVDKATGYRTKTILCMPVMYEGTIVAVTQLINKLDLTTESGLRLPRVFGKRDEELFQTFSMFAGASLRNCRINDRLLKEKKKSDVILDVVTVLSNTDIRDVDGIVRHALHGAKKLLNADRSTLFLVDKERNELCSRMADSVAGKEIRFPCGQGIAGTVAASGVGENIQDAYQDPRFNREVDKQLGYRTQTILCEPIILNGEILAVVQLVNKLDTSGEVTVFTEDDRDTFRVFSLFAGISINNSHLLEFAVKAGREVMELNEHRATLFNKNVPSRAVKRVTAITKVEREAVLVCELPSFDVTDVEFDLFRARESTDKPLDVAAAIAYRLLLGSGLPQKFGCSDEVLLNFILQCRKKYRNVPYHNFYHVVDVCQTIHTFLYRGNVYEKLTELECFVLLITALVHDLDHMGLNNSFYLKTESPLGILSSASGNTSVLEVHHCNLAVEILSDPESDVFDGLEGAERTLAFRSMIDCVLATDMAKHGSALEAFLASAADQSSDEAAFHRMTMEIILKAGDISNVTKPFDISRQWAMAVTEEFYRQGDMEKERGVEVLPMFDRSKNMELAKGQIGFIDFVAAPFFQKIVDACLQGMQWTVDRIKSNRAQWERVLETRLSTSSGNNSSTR

[2] = system: T. brucei cellular PDE activity; conditions: cited from earlier work
full length TbrPDEB1 [3] = target: T1, full length TbrPDEB1; conditions: established hPDE4 inhibitors; cited from earlier work
T. brucei = conditions: cited from earlier work
[4] = system: intracellular cAMP levels in T. brucei; experiment: Intracellular cAMP measurements in bloodstream form trypanosomes; type: cell-based, T. brucei Lister 427; conditions: 5 h
In short: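 Log-phase bloodstream forms, HMI-9 with 10% heat-inactivated FBS, 37 °C, 5% CO2, set at 2 × 10^6 cells/mL. Dosed 5 h with test compound at 0.1, 0.33, 1, 3.3 or 10 μM (final), 0.3 μM PDE inhibitor positive control, 0.025 μM pentamidine, or no drug. 5 × 10^6 cells pelleted and lysed in 0.1 M HCl on ice 20 min; cAMP assayed in extracts in duplicate. Mean of four determinations ± SEM, Student's t-test, P < 0.05.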

[5] = target: T2, full length recombinant hPDE4B1 (Homo sapiens, UniProt Q07343); conditions: read-out: hPDE4B1 IC50; cited from earlier work
hPDE4 subtypes = conditions: read-out: hPDE4 subtypes IC50; cited from earlier work
[6] = target: T2, full length recombinant hPDE4B1; experiment: Phosphodiesterase activity assay; type: biochemical
[7] = system: T. brucei bloodstream forms; experiment: Microscopy and DAPI staining; type: cell-based; conditions: 10 μM
In short: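 Lister 427 bloodstream forms in HMI-9 with 10% heat-inactivated FBS, 37 °C, 5% CO2, seeded at 2 × 10^5 cells/mL with 10 μM test compound. Sampled at 0, 6, 12 and 24 h, pelleted at 4 °C, washed in PBS pH 7.4 and spread on slides. DAPI-stained; brightfield and fluorescence imaging scored nuclear and kinetoplast division, cytokinesis and morphology.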

T2 sequence (Q07343 whole entry): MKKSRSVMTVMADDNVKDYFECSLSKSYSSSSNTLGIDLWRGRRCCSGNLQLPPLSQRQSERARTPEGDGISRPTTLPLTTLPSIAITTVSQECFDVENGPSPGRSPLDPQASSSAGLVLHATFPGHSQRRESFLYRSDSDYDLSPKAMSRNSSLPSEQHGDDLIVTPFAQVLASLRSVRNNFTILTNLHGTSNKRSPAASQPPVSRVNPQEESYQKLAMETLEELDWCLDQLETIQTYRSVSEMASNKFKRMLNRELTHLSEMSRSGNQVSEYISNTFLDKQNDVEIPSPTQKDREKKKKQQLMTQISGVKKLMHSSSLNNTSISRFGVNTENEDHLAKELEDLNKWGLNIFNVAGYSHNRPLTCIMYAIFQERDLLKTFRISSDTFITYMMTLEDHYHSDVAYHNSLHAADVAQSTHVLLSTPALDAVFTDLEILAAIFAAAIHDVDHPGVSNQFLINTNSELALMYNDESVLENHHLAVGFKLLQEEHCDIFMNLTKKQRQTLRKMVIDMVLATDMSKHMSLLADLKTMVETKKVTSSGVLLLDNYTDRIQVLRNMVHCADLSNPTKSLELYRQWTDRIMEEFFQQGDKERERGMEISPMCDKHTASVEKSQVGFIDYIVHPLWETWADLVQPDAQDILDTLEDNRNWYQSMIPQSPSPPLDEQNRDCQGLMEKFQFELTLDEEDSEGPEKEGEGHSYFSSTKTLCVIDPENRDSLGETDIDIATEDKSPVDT

SMILES: COc1ccc(C2CNC(=O)C2)cc1OC1CCCC1 (stereo not drawn) [rolipram]
inhibition of T. brucei cellular PDE activity [2]: do not inhibit | inhibition of the enzyme TbrPDEB1 (full length TbrPDEB1 [3]): do not inhibit | killing of the parasite (T. brucei): do not kill the parasite

SMILES: COc1ccc(C2=NN(C3CCCCCC3)C(=O)[C@@H]3CC=CC[C@H]23)cc1OCCCCOc1ccc(-c2nnn[nH]2)cc1 [compound 1]
effect on intracellular cAMP level ([4]; positive control 0.3 μM, compared with 10 μM of 8): equally effective | pIC50 [5]: 9.22 | pIC50 (hPDE4 subtypes): > 9.00

SMILES: CCOC(=O)c1cnc2c(cnn2CC)c1NN=C(C)C [etazolate]
inhibition of T. brucei cellular PDE activity [2]: do not inhibit | inhibition of the enzyme TbrPDEB1 (full length TbrPDEB1 [3]): do not inhibit | killing of the parasite (T. brucei): do not kill the parasite

SMILES: N=C(N)c1ccc(OCCCCCOc2ccc(C(=N)N)cc2)cc1 [pentamidine, reference compound]
effect on intracellular cAMP level ([4]; negative control, 0.025 μM, versus untreated parasites): not statistically different from untreated parasites

SMILES: COc1ccc(C2=NN(C(C)C)C(=O)C3CC=CCC23)cc1-c1ccc(C(=O)N2CC[C@@H](O)C2)cc1 (mixture of isomers) [compound 22, cis-4-(4′-((R)-3-Hydroxypyrrolidine-1-carbonyl)-6-methoxy-[1,1′-biphenyl]-3-yl)-2-isopropyl-4a,5,8,8a-tetrahydrophthalazin-1(2H)-one]
pKi (full length TbrPDEB1 [1]): 6.70 | Selectivity, hPDE4B1 (Ki)/TbrPDEB1 (Ki) (full length TbrPDEB1 [1]): 15 | pKi [6]: 5.50

Second part, led by results:

selectivity for TbrPDEB1 over hPDE4B1 (full length TbrPDEB1 [1]): ~8 fold
SMILES: COc1ccc(C2=NN(C3CCCCCC3)C(=O)[C@@H]3CC=CC[C@H]23)cc1-c1ccc(C(=O)NCC(=O)NCCO)cc1 (relative stereo) [compound 16, 5′-(cis-3-Cycloheptyl-4-oxo-3,4,4a,5,8,8a-hexahydrophthalazin-1-yl)-N-(2-((2-hydroxyethyl)amino)-2-oxoethyl)-2′-methoxy-[1,1′-biphenyl]-4-carboxamide]

selectivity for TbrPDEB1 over hPDE4B1 (full length TbrPDEB1 [1]): more than 10 fold | Selectivity, hPDE4B1 (Ki)/TbrPDEB1 (Ki) (full length TbrPDEB1 [1]): 18 | pKi [6]: 5.00
SMILES: COc1ccc(C2=NN(C(C)C)C(=O)C3CC=CCC23)cc1-c1ccc(C(=O)N2CCC[C@@H]2C(N)=O)cc1 (mixture of isomers) [compound 24, (R)-1-(5′-(cis-3-Isopropyl-4-oxo-3,4,4a,5,8,8a-hexahydrophthalazin-1-yl)-2′-methoxy-[1,1′-biphenyl]-4-carbonyl)pyrrolidine-2-carboxamide]

Selectivity, hPDE4B1 (Ki)/TbrPDEB1 (Ki) (full length TbrPDEB1 [1]): 9
SMILES: COc1ccc(C2=NN(C3CCCCCC3)C(=O)C3CC=CCC23)cc1-c1ccc(C(=O)N2CC[C@@H](O)C2)cc1 (mixture of isomers) [compound 21, cis-2-Cycloheptyl-4-(4′-((R)-3-hydroxy-pyrrolidine-1-carbonyl)-6-methoxy-[1,1′-biphenyl]-3-yl)-4a,5,8,8a-tetrahydrophthalazin-1(2H)-one]

selectivity for TbrPDEB1 over hPDE4B1 (full length TbrPDEB1 [1]): more than 10 fold
SMILES: COc1ccc(C2=NN(C3CCCCCC3)C(=O)C3CC=CCC23)cc1-c1ccc(C(=O)N2CCC[C@@H]2C(N)=O)cc1 (mixture of isomers) [compound 23, (R)-1-(5′-(cis-3-Cycloheptyl-4-oxo-3,4,4a,5,8,8a-hexahydrophthalazin-1-yl)-2′-methoxy-[1,1′-biphenyl]-4-carbonyl)pyrrolidine-2-carboxamide]

fold less potent against TbrPDEB1 than optical isomer 8b (full length TbrPDEB1 [1]; 8a versus 8b): 100 fold
SMILES: COc1ccc(C2=NN(C3CCCCCC3)C(=O)[C@H]3CC=CC[C@@H]23)cc1-c1ccc(C(=O)NCC(N)=O)cc1 [8a, N-(2-Amino-2-oxoethyl)-5′-((4aS,8aR)-3-cycloheptyl-4-oxo-3,4,4a,5,8,8a-hexahydrophthalazin-1-yl)-2′-methoxy-[1,1′-biphenyl]-4-carboxamide]

pKi (full length TbrPDEB1 [1]): 7.00 | pKi [6]: 6.00
SMILES: COc1ccc(C2=NN(C3CCCCCC3)C(=O)[C@@H]3CC=CC[C@H]23)cc1-c1ccc(C(=O)NCC(N)=O)cc1 (relative stereo) [compound 8, N-(2-Amino-2-oxoethyl)-5′-(cis-3-cycloheptyl-4-oxo-3,4,4a,5,8,8a-hexahydrophthalazin-1-yl)-2′-methoxy-[1,1′-biphenyl]-4-carboxamide]
effect on intracellular cAMP level ([4]; 100 nM, P < 0.05): small but significant effect | effect on intracellular cAMP level ([4]; 10 μM, P < 0.001): strong increase of cAMP level | cellular phenotype by fluorescence microscopy ([7]; 6 h): defect in cytokinesis | cellular phenotype by fluorescence microscopy ([7]; 12 h): rounded cells with multiple flagella, some of them detached, and at least 4 nuclei | cellular phenotype by fluorescence microscopy ([7]; 24 h): only a few live cells could be detected, all of which were severely misshapen
